pIC50: −log10 of the molar value. Values belong to the compound of their own block, whether it stands above or below them. Activity calls are given as the source filed them. The rule behind the calls is not given here.
Assays:
[1] = target: T1, Mitogen-activated protein kinase kinase kinase 9 (Homo sapiens, UniProt P80192); test: Inhibition of GST-fused human MLK1 expressed in CHO cells assessed as MKK4 phosphorylation; assay type: cell-based
How it was run: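 CHO cells transfected with MLK1 plus dominant-negative MKK4 cDNA; phospho-MKK4 quantified by ELISA; IC50 derived.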
Target sequence in this assay (P80192 whole entry, the tested form may be a part): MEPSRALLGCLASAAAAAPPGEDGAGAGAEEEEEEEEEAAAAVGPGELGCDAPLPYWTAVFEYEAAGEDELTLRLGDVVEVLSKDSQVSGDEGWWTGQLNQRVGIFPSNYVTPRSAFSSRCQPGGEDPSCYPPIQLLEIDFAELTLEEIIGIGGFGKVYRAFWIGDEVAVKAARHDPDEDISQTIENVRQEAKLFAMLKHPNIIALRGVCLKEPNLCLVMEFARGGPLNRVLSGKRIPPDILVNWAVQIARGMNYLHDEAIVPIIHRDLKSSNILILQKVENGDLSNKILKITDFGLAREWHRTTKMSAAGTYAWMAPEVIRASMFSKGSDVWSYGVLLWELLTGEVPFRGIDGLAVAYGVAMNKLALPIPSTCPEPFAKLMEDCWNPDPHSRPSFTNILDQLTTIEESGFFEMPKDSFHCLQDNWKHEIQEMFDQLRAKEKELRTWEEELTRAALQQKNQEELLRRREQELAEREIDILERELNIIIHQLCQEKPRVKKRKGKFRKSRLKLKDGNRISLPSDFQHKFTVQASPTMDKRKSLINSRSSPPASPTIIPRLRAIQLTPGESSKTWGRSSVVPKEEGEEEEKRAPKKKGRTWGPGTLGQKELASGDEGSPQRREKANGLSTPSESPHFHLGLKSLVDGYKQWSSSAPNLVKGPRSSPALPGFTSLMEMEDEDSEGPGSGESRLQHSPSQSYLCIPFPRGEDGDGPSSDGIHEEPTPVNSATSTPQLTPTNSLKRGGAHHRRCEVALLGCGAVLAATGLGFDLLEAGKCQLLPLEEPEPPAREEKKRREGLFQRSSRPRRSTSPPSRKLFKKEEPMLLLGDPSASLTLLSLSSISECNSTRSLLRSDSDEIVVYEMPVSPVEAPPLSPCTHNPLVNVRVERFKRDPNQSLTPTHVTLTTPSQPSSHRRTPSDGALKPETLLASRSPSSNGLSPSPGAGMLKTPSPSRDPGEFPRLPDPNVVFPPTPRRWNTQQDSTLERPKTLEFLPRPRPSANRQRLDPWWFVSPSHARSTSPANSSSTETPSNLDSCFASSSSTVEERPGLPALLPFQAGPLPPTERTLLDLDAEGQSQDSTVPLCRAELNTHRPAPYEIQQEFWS

[2] = target: T1, Mitogen-activated protein kinase kinase kinase 9; test: Inhibition of GST-fused human MLK1
How it was run: (§1)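 GST fusions of human MLK kinase domains from baculovirus (50 ng MLK1_KD, 150 ng MLK2_KD/LZ, 100 ng MLK3_KD), substrate 500 µg/mL myelin basic protein. Buffer 20 mM Hepes pH 7.2, 5 mM EGTA, 15 mM MgCl2, 1 mM DTT, 25 mM β-glycerophosphate, 0.1% BSA, 2% DMSO.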
Target sequence in this assay (P80192 whole entry, the tested form may be a part): as above

[3] = target: T2, Mitogen-activated protein kinase kinase kinase 11 (Homo sapiens, UniProt Q16584); test: Inhibition of GST-fused human MLK3; how it was run: as §1
Target sequence in this assay (Q16584 whole entry, the tested form may be a part): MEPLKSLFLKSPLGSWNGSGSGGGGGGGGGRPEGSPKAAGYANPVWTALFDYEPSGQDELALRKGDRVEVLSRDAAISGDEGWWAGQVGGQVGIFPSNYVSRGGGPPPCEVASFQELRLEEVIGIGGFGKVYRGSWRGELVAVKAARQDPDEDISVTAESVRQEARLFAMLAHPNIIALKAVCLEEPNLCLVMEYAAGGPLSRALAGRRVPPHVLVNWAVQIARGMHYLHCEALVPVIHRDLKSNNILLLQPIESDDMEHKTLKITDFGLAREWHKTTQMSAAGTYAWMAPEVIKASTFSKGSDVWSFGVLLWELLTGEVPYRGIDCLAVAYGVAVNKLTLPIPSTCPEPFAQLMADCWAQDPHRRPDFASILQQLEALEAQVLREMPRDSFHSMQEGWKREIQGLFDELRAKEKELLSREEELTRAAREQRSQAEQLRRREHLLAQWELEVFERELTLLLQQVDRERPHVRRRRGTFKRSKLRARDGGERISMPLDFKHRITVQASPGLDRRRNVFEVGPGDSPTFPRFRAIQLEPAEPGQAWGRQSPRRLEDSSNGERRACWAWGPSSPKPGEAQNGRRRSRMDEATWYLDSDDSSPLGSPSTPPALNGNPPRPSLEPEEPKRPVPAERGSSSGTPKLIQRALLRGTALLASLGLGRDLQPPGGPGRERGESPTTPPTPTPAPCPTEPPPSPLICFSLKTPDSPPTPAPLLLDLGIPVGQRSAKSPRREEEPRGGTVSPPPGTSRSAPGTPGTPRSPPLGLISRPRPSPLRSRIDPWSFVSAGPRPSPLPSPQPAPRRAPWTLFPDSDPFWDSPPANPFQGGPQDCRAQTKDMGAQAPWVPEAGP

[4] = target: T1, Mitogen-activated protein kinase kinase kinase 9; test: Inhibition of GST-fused human MLK1 at 1 uM
How it was run: (§2)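 Baculovirus-expressed GST fusions of human MLK1 or MLK3 kinase domain (50 ng MLK1, 100 ng MLK3), myelin basic protein substrate at 500 µg/mL.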
Target sequence in this assay (P80192 whole entry, looked up, the tested form may be a part): as the sequence (P80192 whole entry, the tested form may be a part) above

[5] = target: T2, Mitogen-activated protein kinase kinase kinase 11; test: Inhibition of GST-fused human MLK3 at 1 uM; how it was run: as §2
Target sequence in this assay (Q16584 whole entry, looked up, the tested form may be a part): as the sequence (Q16584 whole entry, the tested form may be a part) above

[6] = target: Fibroblast growth factor receptor 1 (Homo sapiens, UniProt P11362); test: Inhibition of human FGFR1 expressed in baculovirus insect cell system
[7] = target: Mitogen-activated protein kinase 14 (Homo sapiens, UniProt Q16539); test: Inhibition of human P38alpha expressed in baculovirus insect cell system
[8] = Inhibition of human IRK expressed in baculovirus insect cell system
[9] = target: Cyclin-dependent kinase; test: Inhibition of human CDK expressed in baculovirus insect cell system
[10] = target: Serine/threonine-protein kinase Chk1/2 (Homo sapiens, UniProt O96017+O14757); test: Inhibition of human CHK1/2 expressed in baculovirus insect cell system
[11] = target: Tyrosine-protein kinase Fyn (Homo sapiens, UniProt P06241); test: Inhibition of human Fyn kinase expressed in baculovirus insect cell system
[12] = Half life in Sprague-Dawley rat at 1 mg/kg, iv; assay type: ADME, organism-based; parameters: dose 1 mg/kg, route intravenous; conditions: in vivo
How it was run: (§3)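 Rat PK: iv dose into lateral tail vein in 3% DMSO/30% solutol/67% PBS; oral gavage in 50% Tween 80/40% propylene carbonate/10% propylene glycol, rats fasted overnight before oral dosing. Serial tail-vein blood at seven times over 6 h into heparinized tubes. Plasma protein-precipitated with acetonitrile, analysed with internal standard by LC-MS/MS. Bioavailability from iv versus po AUCs.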

[13] = AUC in Sprague-Dawley rat at 1 mg/kg, iv; assay type: ADME, organism-based; parameters: dose 1 mg/kg, route intravenous; conditions: plasma
How it was run: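 Single intravenous dose into the lateral tail vein in 3% DMSO, 30% solutol and 67% phosphate-buffered saline. Serial heparinized blood samples were taken from the lateral tail vein at seven times over 6 h. Plasma was separated by centrifugation, deproteinized with acetonitrile and analysed for drug against an internal standard by LC-MS/MS.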

[14] = Volume of distribution in Sprague-Dawley rat at 1 mg/kg, iv; assay type: ADME, organism-based; parameters: dose 1 mg/kg, route intravenous; conditions: in vivo; how it was run: as §3
[15] = Clearance in Sprague-Dawley rat at 1 mg/kg, iv; assay type: ADME, organism-based; parameters: dose 1 mg/kg, route intravenous; conditions: in vivo; how it was run: as §3
[16] = AUC in Sprague-Dawley rat at 5 mg/kg, po; assay type: ADME, organism-based; parameters: dose 5 mg/kg, route oral; conditions: plasma
How it was run: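 Rats were fasted overnight, then dosed by oral gavage in 50% Tween 80, 40% propylene carbonate and 10% propylene glycol. Serial heparinized blood samples were taken from the lateral tail vein at seven times over 6 h. Plasma was deproteinized with acetonitrile and analysed for drug against an internal standard by LC-MS/MS.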

[17] = Cmax in Sprague-Dawley rat at 5 mg/kg, po; assay type: ADME, organism-based; parameters: dose 5 mg/kg, route oral; conditions: in vivo; how it was run: as §3
[18] = Half life in Sprague-Dawley rat at 5 mg/kg, po; assay type: ADME, organism-based; parameters: dose 5 mg/kg, route oral; conditions: in vivo; how it was run: as §3
[19] = Oral bioavailability in Sprague-Dawley rat at 5 mg/kg; assay type: ADME, organism-based; conditions: in vivo; how it was run: as §3
[20] = Metabolic stability in rat liver S9 fraction after 2 hrs in presence of NADPH; assay type: ADME, subcellular; conditions: read-out: Stability
How it was run: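 Incubated 2 h in rat liver S9 preparation with NADPH; percent parent remaining reported.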

[21] = test system: SH-SY5Y; test: Neuroprotective activity against human SH-SY5Y cells assessed as inhibition of MPP+-induced cell death; assay type: functional, cell-based
[22] = test system: Mus musculus; test: Inhibition of MPTP-induced increase in pMKK4 levels in mouse at 6.7 mg/kg, po administered 2 hrs before MPTP challenge followed by 40 mg/kg, sc 2 hrs after MPTP challenge; assay type: functional; parameters: Activity: scale not given: the % may be the effect or the level left
How it was run: (§4)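 Mice dosed orally at 6.7 mg/kg 2 h before and 2 h after MPTP (40 mg/kg sc). Substantia nigra dissected 2 h after second dose; pMKK4 measured by immunoblot against treated and control groups. Plasma drug levels taken 2 h after dosing (4 h post-MPTP).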

[23] = Plasma concentration in mouse at 6.7 mg/kg, po administered 2 hrs before MPTP challenge followed by 40 mg/kg, sc 2 hrs after MPTP challenge; assay type: ADME, organism-based; conditions: other: po followed by sc; how it was run: as §4
[24] = test system: Mus musculus; test: Neuroprotective activity against MPTP-induced loss of striatal dopamine markers in po dosed mouse administered twice daily; assay type: functional, organism-based
How it was run: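 Mouse MPTP neurotoxicity: low dose 20 mg/kg sc, assessing striatal DA terminals by GBR-12935 binding; high dose 40 mg/kg sc, assessing striatal DA markers and substantia nigra cell bodies by TH immunoreactivity. Test compounds given orally, q.d. or b.i.d.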

[25] = target: Mitogen-activated protein kinase kinase kinase 10 (Homo sapiens, UniProt Q02779); test: Inhibition of human MLK2 expressed in baculovirus insect cell system
How it was run: as §1, with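 “DMSO. […] 15 min at 37 °C, TCA precipitation, scintillation counting. IC50 by variable-slope sigmoidal fit, average of duplicates within 20%.” for “DMSO.”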

[26] = target: High affinity nerve growth factor receptor (Homo sapiens, UniProt P04629); test: Inhibition of human TrkA expressed in baculovirus insect cell system
[27] = target: c-Jun N-terminal kinase, JNK (Homo sapiens, UniProt P45983+P53779+P45984); test: Inhibition of human JNK expressed in baculovirus insect cell system
[28] = target: T3, Dual specificity mitogen-activated protein kinase kinase 4 (Homo sapiens, UniProt P45985); test: Inhibition of human MKK4/7 expressed in baculovirus insect cell system
T3 sequence (P45985 whole entry): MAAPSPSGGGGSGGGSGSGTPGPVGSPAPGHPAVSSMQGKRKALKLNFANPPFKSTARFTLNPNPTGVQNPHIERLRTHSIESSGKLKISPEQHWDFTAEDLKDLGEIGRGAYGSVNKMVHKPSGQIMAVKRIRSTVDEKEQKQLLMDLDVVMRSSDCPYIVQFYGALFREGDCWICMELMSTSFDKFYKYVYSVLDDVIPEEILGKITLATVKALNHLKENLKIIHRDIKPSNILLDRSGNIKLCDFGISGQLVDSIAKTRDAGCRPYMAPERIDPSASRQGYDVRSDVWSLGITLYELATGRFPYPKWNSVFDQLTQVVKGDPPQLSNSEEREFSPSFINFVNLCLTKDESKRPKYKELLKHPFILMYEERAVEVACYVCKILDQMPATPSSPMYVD

[29] = target: Protein kinase C (PKC); test: Inhibition of human PKC expressed in baculovirus insect cell system
[30] = target: Vascular endothelial growth factor receptor 1 (Homo sapiens, UniProt P17948); test: Inhibition of human VEGFR1 expressed in baculovirus insect cell system
[31] = target: Vascular endothelial growth factor receptor 2 (Homo sapiens, UniProt P35968); test: Inhibition of human VEGFR2 expressed in baculovirus insect cell system
[32] = target: Vascular endothelial growth factor receptor 3 (Homo sapiens, UniProt P35916); test: Inhibition of human VEGFR3 expressed in baculovirus insect cell system

Chain of Mitogen-activated protein kinase 14 (Q16539 whole entry): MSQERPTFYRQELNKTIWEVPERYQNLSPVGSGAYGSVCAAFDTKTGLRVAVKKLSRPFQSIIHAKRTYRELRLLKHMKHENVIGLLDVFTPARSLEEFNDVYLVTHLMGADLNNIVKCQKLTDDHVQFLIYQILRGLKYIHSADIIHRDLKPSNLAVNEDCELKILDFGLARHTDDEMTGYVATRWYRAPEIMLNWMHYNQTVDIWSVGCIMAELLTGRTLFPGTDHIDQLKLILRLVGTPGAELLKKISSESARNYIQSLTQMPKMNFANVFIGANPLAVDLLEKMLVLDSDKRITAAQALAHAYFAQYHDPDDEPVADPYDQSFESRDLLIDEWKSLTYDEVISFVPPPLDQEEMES
Chain of Mitogen-activated protein kinase kinase kinase 10 (Q02779 whole entry): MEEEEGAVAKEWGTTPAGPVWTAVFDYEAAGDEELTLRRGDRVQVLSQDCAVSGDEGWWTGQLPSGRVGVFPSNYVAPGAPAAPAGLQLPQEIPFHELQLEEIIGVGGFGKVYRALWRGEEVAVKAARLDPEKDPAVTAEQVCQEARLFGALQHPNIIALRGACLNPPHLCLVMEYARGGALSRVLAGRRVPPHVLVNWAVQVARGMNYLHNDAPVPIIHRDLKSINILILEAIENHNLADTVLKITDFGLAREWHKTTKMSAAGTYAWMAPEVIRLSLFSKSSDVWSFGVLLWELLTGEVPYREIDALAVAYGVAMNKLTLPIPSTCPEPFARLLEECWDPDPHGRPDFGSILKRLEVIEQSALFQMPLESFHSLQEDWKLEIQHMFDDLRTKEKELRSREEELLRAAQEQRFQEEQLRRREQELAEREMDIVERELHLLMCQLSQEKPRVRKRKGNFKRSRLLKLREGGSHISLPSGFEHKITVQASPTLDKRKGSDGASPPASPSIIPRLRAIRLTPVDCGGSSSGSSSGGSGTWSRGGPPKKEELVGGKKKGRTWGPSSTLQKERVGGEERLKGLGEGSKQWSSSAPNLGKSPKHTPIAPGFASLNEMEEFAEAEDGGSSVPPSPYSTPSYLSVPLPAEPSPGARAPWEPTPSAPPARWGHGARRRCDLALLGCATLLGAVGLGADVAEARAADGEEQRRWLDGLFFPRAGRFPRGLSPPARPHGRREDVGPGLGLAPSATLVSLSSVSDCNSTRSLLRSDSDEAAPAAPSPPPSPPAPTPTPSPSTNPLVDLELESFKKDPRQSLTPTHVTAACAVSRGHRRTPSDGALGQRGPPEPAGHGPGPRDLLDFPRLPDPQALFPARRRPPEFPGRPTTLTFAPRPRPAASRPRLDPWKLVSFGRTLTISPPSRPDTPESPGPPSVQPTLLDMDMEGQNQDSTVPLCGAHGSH
Chain of Vascular endothelial growth factor receptor 1 (P17948 whole entry): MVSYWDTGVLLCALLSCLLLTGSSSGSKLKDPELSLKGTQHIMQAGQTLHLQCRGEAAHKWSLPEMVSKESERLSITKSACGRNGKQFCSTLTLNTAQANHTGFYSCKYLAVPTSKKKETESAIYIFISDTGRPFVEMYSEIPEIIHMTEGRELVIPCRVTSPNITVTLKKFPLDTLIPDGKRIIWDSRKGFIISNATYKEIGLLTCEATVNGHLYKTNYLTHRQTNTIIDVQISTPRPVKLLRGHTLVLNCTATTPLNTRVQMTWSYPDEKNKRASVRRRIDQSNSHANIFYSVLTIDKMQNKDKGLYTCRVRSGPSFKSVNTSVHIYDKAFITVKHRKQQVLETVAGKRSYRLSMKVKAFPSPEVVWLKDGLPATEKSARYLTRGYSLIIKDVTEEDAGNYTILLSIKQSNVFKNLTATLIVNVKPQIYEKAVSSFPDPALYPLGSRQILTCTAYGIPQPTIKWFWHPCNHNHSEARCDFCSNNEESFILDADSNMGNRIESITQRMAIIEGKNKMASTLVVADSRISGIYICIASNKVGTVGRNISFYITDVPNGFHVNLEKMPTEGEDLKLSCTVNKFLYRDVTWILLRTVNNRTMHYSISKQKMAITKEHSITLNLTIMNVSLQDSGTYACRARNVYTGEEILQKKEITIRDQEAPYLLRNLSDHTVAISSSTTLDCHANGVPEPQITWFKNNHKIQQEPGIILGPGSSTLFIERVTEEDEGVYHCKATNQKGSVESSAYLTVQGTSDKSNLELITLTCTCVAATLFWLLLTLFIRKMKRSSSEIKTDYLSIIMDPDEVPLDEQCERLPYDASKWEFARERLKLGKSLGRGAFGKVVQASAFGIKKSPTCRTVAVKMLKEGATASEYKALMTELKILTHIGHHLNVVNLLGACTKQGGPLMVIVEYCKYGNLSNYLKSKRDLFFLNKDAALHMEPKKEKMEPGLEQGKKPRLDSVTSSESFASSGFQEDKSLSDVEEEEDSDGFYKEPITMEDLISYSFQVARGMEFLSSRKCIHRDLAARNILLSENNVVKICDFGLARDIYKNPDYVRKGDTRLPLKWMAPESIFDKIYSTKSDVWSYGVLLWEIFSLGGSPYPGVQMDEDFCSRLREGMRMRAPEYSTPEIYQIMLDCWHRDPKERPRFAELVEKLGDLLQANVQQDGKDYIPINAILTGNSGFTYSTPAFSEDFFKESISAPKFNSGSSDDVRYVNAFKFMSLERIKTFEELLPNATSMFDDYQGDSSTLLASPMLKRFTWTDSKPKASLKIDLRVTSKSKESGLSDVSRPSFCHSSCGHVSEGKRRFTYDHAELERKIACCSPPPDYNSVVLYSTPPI

pIC50 [1]: 6.71
pIC50 [2]: 7.18
pIC50 [3]: 6.80
Compound: CC(C)Oc1ccc2c(c1)CCc1c-2c2c(c3c1[nH]c1ccccc13)CNC2=O

inhibition [4]: 35%
inhibition [5]: 4%
Compound: O=C1NCc2c1c1c(c3c2c2ccccc2n3CCO)CCc2cc(OC3CCCCC3)ccc2-1

pIC50 [6]: < 5.00
pIC50 [7]: < 5.00
IC50 [9]: > 10000 nM
IC50 [10]: > 10000 nM
pIC50 [11]: 5.92
half-life [12]: 48 min
AUC [13]: 579 ng·h/mL
Vd [14]: 2 L/kg
clearance [15]: 28 mL/min/kg
AUC [16]: 1070 ng·h/mL
Cmax [17]: 339 ng/mL
half-life [18]: 66 min
bioavailability [19]: 37%
remaining at 2 h [20]: 44%
concentration at 2 h [23]: 580 nM
pIC50 [1]: 7.48
pIC50 [25]: 5.73
pIC50 [26]: 5.98
IC50 [27]: > 30000 nM
pIC50 [28]: < 5.52
IC50 [29]: > 6000 nM
pIC50 [30]: < 5.00
pIC50 [31]: 5.47
pIC50 [32]: 5.61
pIC50 [2]: 7.59
pIC50 [3]: 7.19
Compound: CC(C)Oc1ccc2c(c1)CCc1c-2c2c(c3c4ccccc4n(CCO)c13)CNC2=O
pIC50 [8]: < 5.00
pIC50 [21]: 7.37
Activity [22]: 64%
Activity [24]: Active

pIC50 [3]: 6.00
inhibition [4]: 14%
Compound: O=C1NCc2c1c1c(c3c2c2ccccc2n3CCO)CCc2ccccc2-1
